Measurements published in ChEMBL document CHEMBL3997808 (J Med Chem, 2017).
In brackets after ≈: the same amount, converted by molar mass.

How the values were obtained:
[1] = Drug metabolism in human hepatocytes assessed as 5-benzyl-1H-1,2,4-triazole-3-carboxylic acid formation at 10 uM measured up to 4 hrs; type: ADME, cell-based, Hepatocyte
Outline: (§1)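 Compound at 10 μM was incubated with hepatocyte suspensions at 1 million cells/mL. Incubation ran at 37°C under 5% CO2:95% O2 for up to 4 h.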

[2] = Cmax in cynomolgus monkey at 1.9 mg/kg, po; type: ADME, organism-based, Macaca fascicularis; design: dose 1.9 mg/kg, route oral; conditions: in vivo
[3] = biological target: T1, Receptor-interacting serine/threonine-protein kinase 1 (Mus musculus, UniProt Q60855); assay: Displacement of (14-(2-{[3-({2-{[4-(cyanomethyl)phenyl]amino}-6-[(5-cyclopropyl-1H-pyrazol-3-yl)-amino]-4-pyrimidinyl}amino)propyl]amino}-2-oxoethyl)-16,16,18,18-tetramethyl-6,7,7a,8a,9,10,16,18-octahydrobenzo[2'',3'']indolizino-[8'',7'':5',6']pyrano[3',2':3,4]pyrido[1,2-a]indol-5-ium-2-sulfonate from mouse RIP1 (1 to 378 residues) expressed in baculovirus infected insect cells measured for 50 mins by fluorescence polarization assay
T1 sequence (Q60855 whole entry): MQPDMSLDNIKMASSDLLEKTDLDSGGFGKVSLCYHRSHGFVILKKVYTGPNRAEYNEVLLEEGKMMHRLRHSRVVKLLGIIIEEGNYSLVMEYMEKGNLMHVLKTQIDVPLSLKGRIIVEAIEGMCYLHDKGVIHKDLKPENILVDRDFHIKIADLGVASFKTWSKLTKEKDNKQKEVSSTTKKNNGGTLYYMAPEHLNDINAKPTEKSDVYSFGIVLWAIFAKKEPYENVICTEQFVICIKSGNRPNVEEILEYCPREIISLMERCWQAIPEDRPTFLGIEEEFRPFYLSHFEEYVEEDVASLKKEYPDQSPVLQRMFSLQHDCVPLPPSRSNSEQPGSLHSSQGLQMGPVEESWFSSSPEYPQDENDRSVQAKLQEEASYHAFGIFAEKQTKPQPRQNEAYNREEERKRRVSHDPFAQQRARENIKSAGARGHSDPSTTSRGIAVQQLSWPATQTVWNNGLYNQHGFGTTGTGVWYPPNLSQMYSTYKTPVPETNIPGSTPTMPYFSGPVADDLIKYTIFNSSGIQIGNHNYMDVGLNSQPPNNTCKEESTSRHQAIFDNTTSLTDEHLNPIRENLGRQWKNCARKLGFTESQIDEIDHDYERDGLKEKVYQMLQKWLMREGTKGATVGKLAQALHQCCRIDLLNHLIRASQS
Outline: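 Competitive FP binding assay in which test compounds displace a fluorescently labeled ATP-competitive ligand from RIP1.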

[4] = Drug metabolism in rat hepatocytes assessed as (S)-3-amino-5-methyl-2,3-dihydrobenzo[b][1,4]oxazepin-4(5H)-one formation at 10 uM measured up to 4 hrs; type: ADME, cell-based, Hepatocyte; outline: as §1
[5] = Stability in dog microsomes measured up to 45 mins; type: ADME, Canis lupus familiaris, Microsome; conditions: 0.75 h
[6] = AUC (0 to infinity) in rat at 2 mg/kg, po; type: ADME, organism-based; design: dose 2 mg/kg, route oral, time infinity; conditions: in vivo
[7] = Cmax in rat at 2.1 mg/kg, po; type: ADME, organism-based; design: dose 2.1 mg/kg, route oral; conditions: in vivo
[8] = tested on: Kidney; assay: Drug uptake in Han Wistar rat kidney at 2 mg/kg, iv administered as 4 hrs infusion; type: ADME, organism-based; conditions: in vivo
Outline: (§2)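 Rats received a 4 h iv infusion, after which terminal tissue samples were collected. Parent drug concentrations were measured in each tissue and compared with blood levels.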

[9] = Half-life in rat at 1.1 mg/kg, iv; type: ADME, organism-based; conditions: in vivo
[10] = AUC in rat at 2.1 mg/kg, po; type: ADME, organism-based; conditions: in vivo
[11] = Stability in cynomolgus monkey microsomes measured up to 45 mins; type: ADME, Macaca fascicularis, Microsome; conditions: 0.75 h
[12] = Half-life in cynomolgus monkey at 1.2 mg/kg, iv; type: ADME, organism-based, Macaca fascicularis; conditions: in vivo
[13] = Drug metabolism in human hepatocytes assessed as 5-(hydroxy(phenyl)methyl)-N-((S)-5-methyl-4-oxo-2,3,4,5-tetrahydrobenzo[b][1,4]oxazepin-3-yl)-1H-1,2,4-triazole-3-carboxamide formation at 10 uM measured up to 4 hrs; type: ADME, cell-based, Hepatocyte; outline: as §1
[14] = tested on: Heart; assay: Drug uptake in Han Wistar rat heart at 2 mg/kg, iv administered as 4 hrs infusion; type: ADME, organism-based; conditions: in vivo; outline: as §2
[15] = biological target: Cytochrome P450 2C9 (Homo sapiens, UniProt P11712); assay: Inhibition of recombinant human CYP2C9; type: ADME
Chain of Cytochrome P450 2C9 (P11712 whole entry): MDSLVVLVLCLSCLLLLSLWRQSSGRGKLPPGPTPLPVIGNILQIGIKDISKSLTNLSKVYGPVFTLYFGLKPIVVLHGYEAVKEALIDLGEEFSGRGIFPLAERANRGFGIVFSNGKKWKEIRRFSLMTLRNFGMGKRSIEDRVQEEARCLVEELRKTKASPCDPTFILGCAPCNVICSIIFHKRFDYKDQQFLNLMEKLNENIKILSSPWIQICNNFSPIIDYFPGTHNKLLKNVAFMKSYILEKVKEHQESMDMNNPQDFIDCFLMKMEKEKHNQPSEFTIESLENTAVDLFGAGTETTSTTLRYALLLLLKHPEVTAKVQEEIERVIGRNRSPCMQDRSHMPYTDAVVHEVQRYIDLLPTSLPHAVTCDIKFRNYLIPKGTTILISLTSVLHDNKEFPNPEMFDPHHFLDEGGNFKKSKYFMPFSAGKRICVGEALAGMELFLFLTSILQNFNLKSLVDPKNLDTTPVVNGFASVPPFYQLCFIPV

[16] = Stability in human microsomes measured up to 45 mins; type: ADME, Microsome; conditions: 0.75 h
[17] = Drug metabolism in cynomolgus monkey hepatocytes assessed as 5-benzyl-1H-1,2,4-triazole-3-carboxylic acid formation at 10 uM measured up to 4 hrs; type: ADME, cell-based, Macaca fascicularis, Hepatocyte; outline: as §1
[18] = Oral bioavailability in rat at 2.1 mg/kg; type: ADME, organism-based; conditions: in vivo
[19] = AUC in cynomolgus monkey at 1.9 mg/kg, po; type: ADME, organism-based, Macaca fascicularis; conditions: in vivo
[20] = Tmax in rat at 2.1 mg/kg, po; type: ADME, organism-based; conditions: in vivo
[21] = Drug metabolism in rat hepatocytes assessed as 5-benzyl-1H-1,2,4-triazole-3-carboxylic acid formation at 10 uM measured up to 4 hrs; type: ADME, cell-based, Hepatocyte; outline: as §1
[22] = Inhibition of recombinant human cytochrome P450; type: ADME; conditions: recombinant enzyme
[23] = tested on: Cynomolgus monkey; assay: Toxicity in cynomolgus monkey at 2 to 1000 mg/kg, po after 1 month; type: organism-based, Macaca fascicularis; conditions: in vivo, 730.5 h
[24] = Drug metabolism in cynomolgus monkey hepatocytes assessed as (S)-3-amino-5-methyl-2,3-dihydrobenzo[b][1,4]oxazepin-4(5H)-one formation at 10 uM measured up to 4 hrs; type: ADME, cell-based, Macaca fascicularis, Hepatocyte; outline: as §1
[25] = Volume of distribution at steady state in rat at 1.1 mg/kg, iv; type: ADME, organism-based; conditions: in vivo, read-out: Vdss
[26] = tested on: Colon; assay: Drug uptake in Han Wistar rat colon at 2 mg/kg, iv administered as 4 hrs infusion; type: ADME, organism-based; conditions: in vivo; outline: as §2
[27] = Fraction unbound in dog blood; type: ADME, tissue-based, Canis lupus familiaris
[28] = Clearance in rat at 1.1 mg/kg, iv; type: ADME, organism-based; conditions: in vivo
[29] = Stability in rat microsomes measured up to 45 mins; type: ADME, Microsome; conditions: 0.75 h
[30] = Fraction unbound in rat blood; type: ADME, tissue-based
[31] = Drug metabolism in cynomolgus monkey hepatocytes assessed as glucuronide metabolite M553 formation at 10 uM measured up to 4 hrs; type: ADME, cell-based, Macaca fascicularis, Hepatocyte; outline: as §1
[32] = tested on: Rattus norvegicus; assay: Toxicity in rat at 2 to 1000 mg/kg, po after 1 month; type: organism-based; conditions: in vivo, 730.5 h
[33] = Lipophilicity, log D of the compound at pH 7.4 by RP-HPLC method; type: physicochemical; conditions: buffer
Outline: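 Chromatographic hydrophobicity index (CHI) log D at pH 7.4, calculated from the retention time in a fast-gradient reverse-phase HPLC run.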

[34] = Drug metabolism in human hepatocytes assessed as (S)-5-benzyl-N-(4-oxo-2,3,4,5-tetrahydrobenzo[b][1,4]oxazepin-3-yl)-1H-1,2,4-triazole-3-carboxamide formation at 10 uM measured up to 4 hrs; type: ADME, cell-based, Hepatocyte; outline: as §1
[35] = Drug metabolism in cynomolgus monkey hepatocytes assessed as (S)-5-benzyl-N-(4-oxo-2,3,4,5-tetrahydrobenzo[b][1,4]oxazepin-3-yl)-1H-1,2,4-triazole-3-carboxamide formation at 10 uM measured up to 4 hrs; type: ADME, cell-based, Macaca fascicularis, Hepatocyte; outline: as §1
[36] = Kinetic solubility in phosphate buffer saline at pH 7.4 by chemiluminescence nitrogen detection method; type: physicochemical; conditions: phosphate buffered saline, read-out: Kinetic_solubility
Outline: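 Kinetic aqueous solubility measured by chemiluminescent nitrogen detection (CLND) in phosphate-buffered saline pH 7.4. The solution was prepared from a DMSO stock of the inhibitor.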

[37] = biological target: Voltage-gated inwardly rectifying potassium channel KCNH2 (Homo sapiens, UniProt Q12809); assay: Inhibition of human ERG expressed in HEK293 cells; type: cell-based
Chain of Voltage-gated inwardly rectifying potassium channel KCNH2 (Q12809 whole entry): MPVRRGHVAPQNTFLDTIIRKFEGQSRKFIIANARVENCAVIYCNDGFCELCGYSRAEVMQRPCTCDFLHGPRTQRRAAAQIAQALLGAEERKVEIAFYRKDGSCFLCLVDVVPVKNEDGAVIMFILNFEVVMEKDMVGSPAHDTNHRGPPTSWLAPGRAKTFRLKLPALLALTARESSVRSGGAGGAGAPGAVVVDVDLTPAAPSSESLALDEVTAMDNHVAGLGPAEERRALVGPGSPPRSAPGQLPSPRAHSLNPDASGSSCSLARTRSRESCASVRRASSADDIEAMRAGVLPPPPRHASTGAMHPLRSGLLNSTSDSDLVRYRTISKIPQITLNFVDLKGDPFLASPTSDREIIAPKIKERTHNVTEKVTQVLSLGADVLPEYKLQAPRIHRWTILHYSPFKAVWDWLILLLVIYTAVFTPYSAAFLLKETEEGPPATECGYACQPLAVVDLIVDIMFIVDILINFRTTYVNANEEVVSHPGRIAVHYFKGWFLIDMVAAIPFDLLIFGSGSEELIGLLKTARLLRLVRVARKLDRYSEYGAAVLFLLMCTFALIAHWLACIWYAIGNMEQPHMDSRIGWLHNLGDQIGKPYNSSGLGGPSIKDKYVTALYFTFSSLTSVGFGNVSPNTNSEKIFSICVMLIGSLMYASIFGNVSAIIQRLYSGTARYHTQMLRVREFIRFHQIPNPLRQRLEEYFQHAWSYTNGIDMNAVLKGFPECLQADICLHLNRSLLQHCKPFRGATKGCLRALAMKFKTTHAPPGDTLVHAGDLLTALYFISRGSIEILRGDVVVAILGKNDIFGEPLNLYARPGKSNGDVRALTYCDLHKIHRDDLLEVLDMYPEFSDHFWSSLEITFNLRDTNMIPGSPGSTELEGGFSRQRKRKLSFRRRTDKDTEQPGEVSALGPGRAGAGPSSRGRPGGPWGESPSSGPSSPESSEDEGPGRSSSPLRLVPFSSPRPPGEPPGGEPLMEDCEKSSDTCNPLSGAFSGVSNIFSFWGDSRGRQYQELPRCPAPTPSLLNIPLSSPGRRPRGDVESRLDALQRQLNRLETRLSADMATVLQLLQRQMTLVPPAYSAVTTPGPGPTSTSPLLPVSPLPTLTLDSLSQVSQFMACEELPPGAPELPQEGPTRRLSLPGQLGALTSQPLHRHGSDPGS

In the case of `CN1C(=O)[C@@H](NC(=O)c2nnc(Cc3ccccc3)[nH]2)COc2ccccc21` [GSK2982772], the Drug metabolism [1] is reported as “Metabolite_Detected”, the Cmax [2] is reported as 0.72 µg/mL and the IC50 [3] is reported as 2.5 µM. For the same molecule, the Drug metabolism [4] was “Metabolite_Detected”, the Stability [5] was “Stable” and the AUC(0-inf) [6] was 2.3 µg·h/mL. For the same molecule, the Cmax [7] was 0.81 µg/mL, the Drug uptake [8] was “Active” and the half-life [9] was 3.9 h. The AUC [10] was 2.3 µg·h/mL, the Stability [11] was “Stable” and the half-life [12] was 6.5 h. The Drug metabolism [13] was “Metabolite_Detected”, the Drug uptake [14] was “Active” and the IC50 [15] was 25 µM. For the same molecule, the Stability [16] was “Stable”, the Drug metabolism [17] was “Metabolite_Detected” and the bioavailability [18] was 110%. The AUC [19] was 2.9 µg·h/mL, the Tmax [20] was 0.25 h and the Drug metabolism [21] was “Metabolite_Detected”. For the same molecule, the “inhibition (INH)” value [22] was “Not Active”, the Activity [23] was “Non-Toxic” and the Drug metabolism [24] was “Metabolite_Detected”. The Vd [25] was 2.7 L/kg, the Drug uptake [26] was “Active” and the fraction unbound [27] was 0.11. The clearance [28] was 1.02 L/h/kg, the Stability [29] was “Stable” and the fraction unbound [30] was 0.042. The Drug metabolism [31] was “Metabolite_Detected”, the Activity [32] was “Non-Toxic” and the chromatographic logD [33] was 3.8. The Drug metabolism [34] was “Metabolite_Detected”, the Drug metabolism [35] was “Metabolite_Detected” and the solubility kinetic [36] was 0.1 mg/mL (≈ 265 µM). It also gave an IC50 [37] of 195 µM.
